Published values from different studies.
MAPK14: Mitogen-activated protein kinase 14 (MAPK14, Homo sapiens, UniProt Q16539)
MAPK14 T106M: Mitogen-activated protein kinase 14 (MAPK14, Homo sapiens, UniProt Q16539, T106M)

Cc1cc(NC(=O)c2cccc3cc(-c4cccc5[nH]nc(N)c45)ccc23)ccc1F — activity vs control (MAPK14; enzyme activity; inhibitor; 0.1 µM): 85%
O=C(NCCCC1CCCCC1)c1ccc(CNC(=O)c2cnn(-c3ccccc3)c2C(F)(F)F)cc1 — remaining binding (MAPK14; cell-free assay; competition with immobilised ligand; 0.1 µM): 100%
CC(C)(O)[C@H]1CC[C@H](Nc2ccc3ncc(-c4cccc(C(F)(F)F)c4)n3n2)CC1 — remaining activity (MAPK14; enzyme activity; inhibitor; 1 µM): 86.4%
O=C1NC(=O)c2cc(Nc3ccc(F)cc3)c(Nc3ccc(F)cc3)cc21 — remaining signal (MAPK14; cell-free assay; 0.5 µM): 88.3%
CNC(=O)c1cc(Oc2ccc(NC(=O)Nc3ccc(Cl)c(C(F)(F)F)c3)cc2)ccn1 — inhibition (MAPK14 T106M; enzyme activity; inhibitor; 10 µM): 90%
N#Cc1c(NC(=O)c2cccc3ccccc23)sc2c1CCCC2 — remaining signal (MAPK14; cell-free assay; 0.5 µM): 98.1%
CN(C)C1CCN(CC#Cc2nn(C3CCCC3)c3nc(NCc4ccccc4)ncc23)C1 (stereo not drawn) — inhibition (MAPK14; enzyme activity; inhibitor; FRET; 10 µM): 4%
c1nc2c(Nc3ccc4c(c3)OCCO4)nc(Nc3ccc4c(c3)OCCO4)nc2[nH]1 — activity vs control (MAPK14; enzyme activity; inhibitor; 10 µM): 90%
Cc1cc(-n2nc(Cc3cc(F)cc(C(F)(F)F)c3)nc2C)ccc1C(N)=O — remaining binding (MAPK14; cell-free assay; competition with immobilised ligand; 1 µM): 95%
Cn1c(=O)n(-c2ccc(C(C)(C)C#N)cc2)c2c3cc(-c4cnc5ccccc5c4)ccc3ncc21 — remaining activity (MAPK14; enzyme activity; inhibitor; 10 µM): 111%
COc1cc(Nc2cnc(C#N)c(O[C@H](C)CN(C)C)n2)ncc1-c1cnn(C)c1 — remaining activity (MAPK14; enzyme activity; inhibitor; radiometric; 10 µM): 85%
Cc1ccc(NC(=O)c2ccc(C)c(C(F)(F)F)c2)cc1C#Cc1nn(C2CCC(O)CC2)c2ncnc(N)c12 (stereo not drawn) — remaining signal (MAPK14; cell-free assay; 10 µM): 3%
Cc1sc(C(=O)NC2COC2)cc1-n1cc(NC(=O)Nc2c(F)cccc2Cl)cn1 — remaining activity (MAPK14; enzyme activity; inhibitor; 10 µM): 93.2%
N#CC1(c2ccccn2)CCN(Cc2cc(C(=O)N3CCCC3)c(=O)n3ccccc23)CC1 — remaining binding (MAPK14; cell-free assay; competition with immobilised ligand; 1 µM): 86%
CC(C)(C)C(=O)c1sc(NC2CCCCC2)nc1N — remaining activity (MAPK14; enzyme activity; inhibitor; 10 µM): 102%
CSc1cccnc1N1CCN(Cc2nc3ccccc3[nH]2)CC1 — remaining binding (MAPK14; cell-free assay; competition with immobilised ligand; 1 µM): 100%
Cc1cnc(NC2CCOCC2)nc1-n1cnc(C(=O)NC(CN)c2cc(F)cc(Cl)c2)c1 (stereo not drawn) — remaining activity (MAPK14; enzyme activity; inhibitor; radiometric; 1 µM): 77%
Cc1noc([C@H]2C[C@@H](c3ccc(C(F)(F)F)cc3)CN(C(=O)N3CCS(=O)(=O)C3)C2)n1 — remaining binding (MAPK14; cell-free assay; competition with immobilised ligand; 1 µM): 79%
Cc1ccc(Nc2nccc(N(C)c3ccc4c(C)n(C)nc4c3)n2)cc1S(N)(=O)=O — inhibition (MAPK14; enzyme activity; inhibitor; 0.3 µM): 6%
CN([C@@H]1CCc2c(CC(=O)O)c3cc(S(C)(=O)=O)ccc3n2C1)S(=O)(=O)c1ccc(F)cc1 — remaining binding (MAPK14; cell-free assay; competition with immobilised ligand; 1 µM): 100%
CCN(CC)CCNC(=O)c1c(C)[nH]c(/C=C2\C(=O)Nc3ccc(F)cc32)c1C — inhibition (MAPK14 T106M; enzyme activity; inhibitor; 0.3 µM): 5%
